Activity calls are given as the source filed them. No cut-off for these calls is given here.
Key:
Histamine H3 receptor [1] = target: T1, Histamine H3 receptor (Homo sapiens, UniProt Q9Y5N1); assay: Displacement of [3H]N-alpha-methylhistamine from human histamine H3 receptor expressed in SK-N-MC cells; format: cell-based
Outline: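 Membranes prepared from SK-N-MC cells expressing human H3 receptor, homogenized in 50 mM Tris/5 mM EDTA, pH 7.4. Incubated with 0.8 nM [3H]-N-alpha-methylhistamine ± compound, 60 min, 25 °C. Filtration over polyethylenimine-treated glass fiber filters with four ice-cold washes. Nonspecific binding defined with 10 µM histamine.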

Histamine H3 receptor [2] = target: T1, Histamine H3 receptor; assay: Antagonist activity at human histamine H3 receptor expressed in SK-N-MC cells assessed as inhibition of forskolin-stimulated cAMP accumulation treated 10 min before histamine challenge; format: functional, cell-based; details: read-out: pA2 (converted)
Outline: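 SK-N-MC sublines stably carrying human H3 receptor plus a beta-galactosidase reporter driven by multiple cAMP responsive elements. Antagonist added 10 min before histamine; forskolin (5 µM final) 5 min after histamine; 6 h at 37 °C. Lysis, then chlorophenol red beta-D-galactopyranoside substrate, absorbance 570 nm. pA2 from Schild regression of rightward shifts in histamine curves; mean of at least three determinations.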

Rattus norvegicus [3] = assay: Ex vivo histamine H3 receptor occupancy in rat striatum at 30 mg/kg, po after 1 hr; format: functional
Outline: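 Ex vivo autoradiography in rat striatum, coronal sections, using [3H]-R-alpha-methylhistamine as radioligand. Oral dosing at 0.1, 0.3, 1, 3, 10 or 30 mg/kg; brains taken 1 h post-dose to measure H3 receptor occupancy.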

[4] = Half life in po dosed rat; format: ADME, organism-based; details: in vivo
Cytochrome P450 2C9 = Cytochrome P450 2C9 (Homo sapiens, UniProt P11712); assay: Inhibition of CPY2C9 at >40 uM
Sequence of Cytochrome P450 2C9 (P11712 whole entry): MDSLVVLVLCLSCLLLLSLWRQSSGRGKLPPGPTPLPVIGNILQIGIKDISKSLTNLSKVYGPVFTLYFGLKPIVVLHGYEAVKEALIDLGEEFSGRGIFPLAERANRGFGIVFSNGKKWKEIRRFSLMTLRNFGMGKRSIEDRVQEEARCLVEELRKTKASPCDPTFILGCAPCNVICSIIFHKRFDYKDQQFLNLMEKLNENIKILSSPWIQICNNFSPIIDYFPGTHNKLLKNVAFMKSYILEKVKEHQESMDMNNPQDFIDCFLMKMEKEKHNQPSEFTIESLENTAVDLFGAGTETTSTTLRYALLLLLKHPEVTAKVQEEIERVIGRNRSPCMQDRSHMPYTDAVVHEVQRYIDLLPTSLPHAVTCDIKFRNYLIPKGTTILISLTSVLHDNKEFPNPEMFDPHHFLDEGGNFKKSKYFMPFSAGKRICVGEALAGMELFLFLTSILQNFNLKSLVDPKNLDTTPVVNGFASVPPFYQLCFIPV

Histamine H1 receptor = Histamine H1 receptor (Homo sapiens, UniProt P35367); assay: Displacement of […] from histamine H1 receptor expressed in SK-N-MC cells; format: cell-based
Sequence of Histamine H1 receptor (P35367 whole entry): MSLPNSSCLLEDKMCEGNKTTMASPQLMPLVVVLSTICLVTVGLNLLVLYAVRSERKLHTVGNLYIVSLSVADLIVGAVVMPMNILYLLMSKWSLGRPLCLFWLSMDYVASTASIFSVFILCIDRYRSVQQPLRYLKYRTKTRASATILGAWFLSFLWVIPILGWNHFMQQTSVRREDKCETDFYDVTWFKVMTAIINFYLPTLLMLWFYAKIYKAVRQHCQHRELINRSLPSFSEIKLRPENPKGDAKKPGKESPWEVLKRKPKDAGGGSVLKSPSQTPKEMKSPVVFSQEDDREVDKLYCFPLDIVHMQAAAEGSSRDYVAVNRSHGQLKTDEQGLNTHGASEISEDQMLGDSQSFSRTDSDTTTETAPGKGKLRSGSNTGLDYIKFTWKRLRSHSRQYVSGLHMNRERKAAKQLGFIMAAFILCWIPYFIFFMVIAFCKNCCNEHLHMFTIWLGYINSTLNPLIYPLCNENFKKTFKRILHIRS

Cytochrome P450 2D6 = Cytochrome P450 2D6 (Homo sapiens, UniProt P10635); assay: Inhibition of CPY2D6 at >40 uM
Sequence of Cytochrome P450 2D6 (P10635 whole entry): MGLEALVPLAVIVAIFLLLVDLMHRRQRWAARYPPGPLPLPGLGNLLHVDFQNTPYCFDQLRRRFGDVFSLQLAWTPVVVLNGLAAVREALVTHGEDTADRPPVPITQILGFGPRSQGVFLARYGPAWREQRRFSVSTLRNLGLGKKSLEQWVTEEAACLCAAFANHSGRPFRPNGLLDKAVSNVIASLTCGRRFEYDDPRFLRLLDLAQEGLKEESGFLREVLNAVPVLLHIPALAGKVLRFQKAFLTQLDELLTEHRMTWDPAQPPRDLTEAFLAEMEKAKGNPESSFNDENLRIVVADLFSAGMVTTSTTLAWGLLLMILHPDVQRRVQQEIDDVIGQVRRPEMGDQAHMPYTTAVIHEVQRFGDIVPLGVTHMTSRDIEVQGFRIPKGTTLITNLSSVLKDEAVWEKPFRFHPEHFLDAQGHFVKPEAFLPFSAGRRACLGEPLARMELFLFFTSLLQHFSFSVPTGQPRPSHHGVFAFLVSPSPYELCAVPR

Histamine H3 receptor [5] = target: T2, Histamine H3 receptor (Rattus norvegicus, UniProt Q9QYN8); assay: Antagonist activity at rat H3 receptor expressed in SK-N-MC cells assessed as inhibition of forskolin-stimulated cAMP accumulation treated 10 min before histamine challenge; format: functional, cell-based; details: read-out: pA2 (converted)
T2 sequence (Q9QYN8 whole entry): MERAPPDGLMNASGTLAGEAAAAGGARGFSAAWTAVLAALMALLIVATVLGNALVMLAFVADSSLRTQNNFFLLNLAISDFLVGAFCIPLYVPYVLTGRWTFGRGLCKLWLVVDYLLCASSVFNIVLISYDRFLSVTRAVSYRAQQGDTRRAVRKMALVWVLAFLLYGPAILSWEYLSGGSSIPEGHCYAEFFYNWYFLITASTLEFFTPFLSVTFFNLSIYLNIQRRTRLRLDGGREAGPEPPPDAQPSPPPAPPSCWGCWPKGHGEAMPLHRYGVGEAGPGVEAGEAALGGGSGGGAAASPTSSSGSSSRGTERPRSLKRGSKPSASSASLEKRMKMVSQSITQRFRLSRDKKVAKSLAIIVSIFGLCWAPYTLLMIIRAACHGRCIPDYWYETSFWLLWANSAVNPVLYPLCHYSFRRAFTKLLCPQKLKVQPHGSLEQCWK

Rattus norvegicus [6] = assay: Wake promoting activity in Sprague-Dawley rat assessed as decrease in non-rapid eye movement sleep at 10 mg/kg, sc; format: functional, organism-based; set-up: dose 10 mg/kg
Outline: (§1)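 Male adult Sprague-Dawley rats chronically implanted with EEG/EMG electrodes, given 10 mg/kg s.c. or saline vehicle 2 h after light-phase onset. Recording for 8 h, visually scored in 10 s epochs as wake, NREM or REM. Time per 1 h interval as % of recording time; n = 5 animals; vehicle vs compound by paired t-test.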

Cytochrome P450 2C19 = Cytochrome P450 2C19 (Homo sapiens, UniProt P33261); assay: Inhibition of CPY2C19 at >40 uM
Sequence of Cytochrome P450 2C19 (P33261 whole entry): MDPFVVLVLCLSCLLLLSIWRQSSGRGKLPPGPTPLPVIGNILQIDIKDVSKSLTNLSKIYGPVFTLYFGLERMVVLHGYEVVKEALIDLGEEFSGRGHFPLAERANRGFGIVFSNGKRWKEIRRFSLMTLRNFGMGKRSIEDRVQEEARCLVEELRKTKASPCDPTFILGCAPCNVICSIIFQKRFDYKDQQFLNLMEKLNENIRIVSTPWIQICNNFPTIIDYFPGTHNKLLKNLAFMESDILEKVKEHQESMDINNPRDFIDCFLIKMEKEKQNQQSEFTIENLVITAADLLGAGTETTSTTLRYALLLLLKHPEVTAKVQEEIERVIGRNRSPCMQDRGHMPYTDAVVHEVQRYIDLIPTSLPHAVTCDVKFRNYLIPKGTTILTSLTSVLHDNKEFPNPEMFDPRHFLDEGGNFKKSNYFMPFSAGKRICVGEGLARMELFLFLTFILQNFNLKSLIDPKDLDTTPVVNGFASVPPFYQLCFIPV

Cytochrome P450 3A4 = Cytochrome P450 3A4 (Homo sapiens, UniProt P08684); assay: Inhibition of CPY3A4 at >40 uM
Sequence of Cytochrome P450 3A4 (P08684 whole entry): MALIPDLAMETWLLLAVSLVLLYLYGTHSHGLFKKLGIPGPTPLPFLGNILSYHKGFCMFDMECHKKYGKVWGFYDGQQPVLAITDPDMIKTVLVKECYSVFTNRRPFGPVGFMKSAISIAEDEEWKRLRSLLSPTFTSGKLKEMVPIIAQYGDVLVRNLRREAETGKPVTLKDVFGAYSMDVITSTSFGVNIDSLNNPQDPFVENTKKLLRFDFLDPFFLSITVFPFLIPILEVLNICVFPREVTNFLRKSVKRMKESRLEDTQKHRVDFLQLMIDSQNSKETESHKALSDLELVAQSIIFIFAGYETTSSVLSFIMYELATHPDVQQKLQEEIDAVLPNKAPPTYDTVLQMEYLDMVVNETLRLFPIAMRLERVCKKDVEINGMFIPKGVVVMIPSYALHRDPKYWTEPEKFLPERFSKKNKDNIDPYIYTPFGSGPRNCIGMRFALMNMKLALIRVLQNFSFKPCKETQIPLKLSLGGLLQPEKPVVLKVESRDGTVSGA

Histamine H3 receptor [7] = target: T2, Histamine H3 receptor; assay: Displacement of [3H]N-alpha-methylhistamine from rat histamine H3 receptor expressed in SK-N-MC cells; format: cell-based
Outline: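 Membranes from homogenized SK-N-MC cells expressing the rat H3 receptor, in 50 mM Tris/5 mM EDTA pH 7.4. Incubated with 0.8 nM [3H]-Nα-methylhistamine ± compound for 60 min at 25 °C, then filtered and washed with ice-cold buffer. Nonspecific binding was defined with 10 μM histamine.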

[8] = Oral bioavailability in rat; format: ADME, organism-based; details: in vivo
Histamine H4 receptor = Histamine H4 receptor (Homo sapiens, UniProt Q9H3N8); assay: Displacement of […] from histamine H4 receptor expressed in SK-N-MC cells; format: cell-based
hERG (KCNH2) [9] = target: T3, hERG (KCNH2) (Homo sapiens, UniProt Q12809); assay: Inhibition of human ERG at 3 uM; details: read-out: Activity
T3 sequence (Q12809 whole entry): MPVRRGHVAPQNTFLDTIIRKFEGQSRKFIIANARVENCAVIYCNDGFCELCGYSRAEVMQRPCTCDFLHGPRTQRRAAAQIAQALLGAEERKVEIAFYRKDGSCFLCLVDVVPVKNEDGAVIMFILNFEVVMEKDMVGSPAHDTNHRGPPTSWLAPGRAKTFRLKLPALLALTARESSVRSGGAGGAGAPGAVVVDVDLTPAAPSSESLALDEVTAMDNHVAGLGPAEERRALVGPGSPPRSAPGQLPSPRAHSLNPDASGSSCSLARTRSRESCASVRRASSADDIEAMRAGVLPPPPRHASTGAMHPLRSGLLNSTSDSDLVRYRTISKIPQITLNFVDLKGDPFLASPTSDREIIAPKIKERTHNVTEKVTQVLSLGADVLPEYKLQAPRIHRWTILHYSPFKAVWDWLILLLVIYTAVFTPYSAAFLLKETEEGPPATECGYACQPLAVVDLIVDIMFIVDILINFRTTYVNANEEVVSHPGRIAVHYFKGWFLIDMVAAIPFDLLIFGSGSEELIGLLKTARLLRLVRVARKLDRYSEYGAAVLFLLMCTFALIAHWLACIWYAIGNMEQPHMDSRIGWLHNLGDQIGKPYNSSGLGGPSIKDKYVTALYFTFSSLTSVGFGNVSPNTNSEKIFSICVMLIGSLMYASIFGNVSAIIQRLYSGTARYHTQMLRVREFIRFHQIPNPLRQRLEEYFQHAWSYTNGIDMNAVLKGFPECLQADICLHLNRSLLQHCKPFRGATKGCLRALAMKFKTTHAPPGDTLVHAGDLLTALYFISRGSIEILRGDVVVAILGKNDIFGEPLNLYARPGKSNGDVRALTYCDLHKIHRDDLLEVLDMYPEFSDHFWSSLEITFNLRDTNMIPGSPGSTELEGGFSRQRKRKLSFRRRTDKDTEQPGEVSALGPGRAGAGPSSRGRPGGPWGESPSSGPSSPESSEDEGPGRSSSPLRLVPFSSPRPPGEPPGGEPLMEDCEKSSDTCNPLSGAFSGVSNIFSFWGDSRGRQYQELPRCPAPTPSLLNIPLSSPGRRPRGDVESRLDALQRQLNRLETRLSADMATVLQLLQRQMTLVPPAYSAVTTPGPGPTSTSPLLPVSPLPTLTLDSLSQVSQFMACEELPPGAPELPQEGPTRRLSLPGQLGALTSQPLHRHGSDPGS

hERG (KCNH2) [10] = target: T3, hERG (KCNH2); assay: Inhibition of human ERG at 10 uM; details: read-out: Activity
Rattus norvegicus [11] = assay: Wake promoting activity in Sprague-Dawley rat assessed as effect on rapid eye movement sleep at 10 mg/kg, sc; format: functional, organism-based; set-up: dose 10 mg/kg; outline: as §1
Cytochrome P450 1A2 = target: T4, Cytochrome P450 1A2 (Homo sapiens, UniProt P05177); assay: Inhibition of CPY1A2 at >40 uM
T4 sequence (P05177 whole entry): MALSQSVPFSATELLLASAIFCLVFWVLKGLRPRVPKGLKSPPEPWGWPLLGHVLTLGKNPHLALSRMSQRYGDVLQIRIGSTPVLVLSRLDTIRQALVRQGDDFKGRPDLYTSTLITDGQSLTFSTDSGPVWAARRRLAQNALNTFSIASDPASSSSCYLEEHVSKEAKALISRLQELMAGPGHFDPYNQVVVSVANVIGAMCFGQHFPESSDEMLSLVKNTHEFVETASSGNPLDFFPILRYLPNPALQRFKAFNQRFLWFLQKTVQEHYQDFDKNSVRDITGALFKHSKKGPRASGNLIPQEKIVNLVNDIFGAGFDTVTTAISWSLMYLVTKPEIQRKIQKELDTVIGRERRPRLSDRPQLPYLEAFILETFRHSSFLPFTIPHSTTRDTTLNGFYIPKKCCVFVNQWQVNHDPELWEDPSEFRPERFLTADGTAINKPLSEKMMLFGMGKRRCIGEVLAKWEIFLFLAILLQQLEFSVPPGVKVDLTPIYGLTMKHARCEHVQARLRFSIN

T1 sequence (Q9Y5N1 whole entry): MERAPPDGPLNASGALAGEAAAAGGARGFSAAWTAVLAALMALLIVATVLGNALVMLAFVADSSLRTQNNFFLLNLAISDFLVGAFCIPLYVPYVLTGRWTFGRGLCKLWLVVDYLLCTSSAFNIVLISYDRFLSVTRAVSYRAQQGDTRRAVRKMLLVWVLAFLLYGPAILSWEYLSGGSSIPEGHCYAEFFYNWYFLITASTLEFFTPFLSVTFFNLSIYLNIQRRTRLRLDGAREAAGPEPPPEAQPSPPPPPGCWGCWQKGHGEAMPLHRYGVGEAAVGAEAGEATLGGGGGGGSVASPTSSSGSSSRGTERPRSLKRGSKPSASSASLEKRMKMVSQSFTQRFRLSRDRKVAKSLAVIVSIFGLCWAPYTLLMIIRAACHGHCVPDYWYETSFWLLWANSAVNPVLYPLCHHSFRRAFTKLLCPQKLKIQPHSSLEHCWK

SMILES	Ki (Histamine H3 receptor [1]) [nM]	also measured
C(#Cc1ccc(CN2CCN(Cc3ccccc3)CC2)cc1)CCN1CCCCC1	1.91	
C(#Cc1cccc(CN2CCCCC2)c1)CCN1CCOCC1	14.5	
CN1CCN(CCC#Cc2ccc(CN3CCCCC3)cc2)CC1	5.25	
CCN(CC)CCC#Cc1ccc(CN2CCCCC2)cc1	1.35	
C(#Cc1cccc(CN2CCCC2)c1)CCN1CCCCC1	81.3	
C(#Cc1ccc(CN2CCOCC2)cc1)CCN1CCCCC1	1.74	Kb (Histamine H3 receptor [2]): 3.24 nM
C(#Cc1cccc(CN2CCOCC2)c1)CCN1CCCCC1		ED50 (Rattus norvegicus [3]): 6.5 mg/kg; half-life [4]: 1.5 h; inhibition (INH) (Cytochrome P450 2C9): Not Active; Ki (Histamine H1 receptor): > 10000 nM; inhibition (INH) (Cytochrome P450 2D6): Not Active; Kb (Histamine H3 receptor [5]): 4.68 nM; Activity (Rattus norvegicus [6]): Active; inhibition (INH) (Cytochrome P450 2C19): Not Active; inhibition (INH) (Cytochrome P450 3A4): Not Active; Ki (Histamine H3 receptor [7]): 7.08 nM; bioavailability [8]: 11%; Ki (Histamine H4 receptor): > 10000 nM; inhibition at 3 µM (hERG (KCNH2) [9]): 8.3%; inhibition at 10 µM (hERG (KCNH2) [10]): 13.7%; Activity (Rattus norvegicus [11]): inactive; inhibition (INH) (Cytochrome P450 1A2): Not Active
C(#Cc1ccc(CN2CCCCC2)cc1)CCN1CCOCC1	5.01	
C(#Cc1ccc(CN2CCC(Cc3ccccc3)CC2)cc1)CCN1CCCCC1	3.47	
C(#Cc1ccc(CN2CCCCC2)cc1)CCN1CCSCC1	3.8	
CN1CCN(Cc2ccc(C#CCCN3CCCCC3)cc2)CC1	0.977	
C(#Cc1ccccc1CN1CCCCC1)CCN1CCCCC1	83.2	

The next lines start with results.

Ki (Histamine H3 receptor [1]) [nM]	SMILES	also measured
0.513	C(#Cc1ccc(CN2CCCCC2)cc1)CCN1CCCCC1	Kb (Histamine H3 receptor [2]): 0.148 nM
0.871	CC(C)N1CCN(Cc2ccc(C#CCCN3CCCCC3)cc2)CC1	
0.776	C(#Cc1cccc(CN2CCCCC2)c1)CCN1CCCCC1	Kb (Histamine H3 receptor [2]): 0.0813 nM
0.55	NC(=O)C1CCN(Cc2cccc(C#CCCN3CCCCC3)c2)CC1	
0.724	CN1CCN(Cc2cccc(C#CCCN3CCCCC3)c2)CC1	
0.912	CN(C)Cc1ccc(C#CCCN2CCCCC2)cc1	
0.617	C(#Cc1ccc(CN2CCCC2)cc1)CCN1CCCCC1	
0.759	NC(=O)C1CCN(Cc2ccc(C#CCCN3CCCCC3)cc2)CC1	
0.676	C(#Cc1ccc(CN2CCCCC2)cc1)CCN1CCCC1	
0.891	OC1CCN(Cc2ccc(C#CCCN3CCCCC3)cc2)CC1	

— ChEMBL document CHEMBL1154085, “Diamine-based human histamine H3 receptor antagonists: (4-aminobutyn-1-yl)benzylamines” (Eur J Med Chem, 2009)
